Legend:
[1] = Inhibition of […] (unknown origin) using imipenem as substrate by spectrophotometric assay relative to control; set-up: species or system Bacteria
Outline: (§1)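 Ki from a competitive model. Initial rates of hydrolysis of 150 μM imipenem (reporter substrate) measured spectrophotometrically in 50 mM HEPES pH 7.5 at varying inhibitor concentrations. v0/vi plotted against [I], and Ki = KM/[(KM+[S])·slope]. Assays run in triplicate.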

Bacteria [2] = assay: Inhibition of IMP-1 (unknown origin) using imipenem as substrate at 50 uM by spectrophotometric assay relative to control
Outline: (§2)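 Reporter-substrate spectrophotometric assay in 50 mM HEPES pH 7.5. Imipenem 150 μM (final) hydrolysis followed as absorbance change at 300 nm, with and without 50 μM compound. Compounds dissolved in DMSO (100 mM stock) and diluted in reaction buffer. % inhibition = 100 − 100×(vi/v0). 5 mM EDTA served as inhibition control.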

Bacteria [3] = assay: Inhibition of […] (unknown origin) using imipenem as substrate at 50 uM by spectrophotometric assay relative to control; outline: as §2
Bacteria [4] = assay: Inhibition of VIM-2 (unknown origin) using imipenem as substrate at 50 uM by spectrophotometric assay relative to control; outline: as §2
[5] = Inhibition of IMP-1 (unknown origin) using imipenem as substrate by spectrophotometric assay relative to control; set-up: species or system Bacteria; outline: as §1
Klebsiella pneumoniae [6] = assay: Synergistic antibacterial activity against Klebsiella pneumoniae SI-518 assessed as meropenem MIC at 32 ug/ml after 24 hrs by two-fold serial dilution method; assay type: functional; conditions: dose 32 µg/ml
Outline: (§3)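 Meropenem MICs against NDM-1-producing clinical isolates, with or without inhibitor fixed at 32 μg/mL, by two-fold serial dilution in Mueller-Hinton broth. Inoculum 5×10^4 CFU/well, CLSI method. Inhibitor added before the antibiotic. Plates incubated 24 h at 35 °C and read visually. Done in triplicate.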

Escherichia coli [7] = assay: Synergistic antibacterial activity against Escherichia coli SI-004M assessed as meropenem MIC at 32 ug/ml after 24 hrs by two-fold serial dilution method; assay type: functional; conditions: dose 32 µg/ml; outline: as §3
Klebsiella pneumoniae [8] = assay: Synergistic antibacterial activity against Klebsiella pneumoniae SI-518 assessed as fold reduction in meropenem MIC at 32 ug/ml after 24 hrs by two-fold serial dilution method; assay type: functional; conditions: dose 32 µg/ml; outline: as §3
Escherichia coli [9] = assay: Synergistic antibacterial activity against Escherichia coli SI-004M assessed as fold reduction in meropenem MIC at 32 ug/ml after 24 hrs by two-fold serial dilution method; assay type: functional; conditions: dose 32 µg/ml; outline: as §3
Klebsiella pneumoniae [10] = assay: Antibacterial activity against Klebsiella pneumoniae SI-518 assessed as reduction in microbial growth after 24 hrs by two-fold serial dilution method; assay type: functional
Outline: (§4)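 NDM-1-producing clinical isolate; meropenem MIC measured without inhibitor and with a fixed 32 μg/mL inhibitor (in each well and in the diluent) over two-fold serial dilutions. Mueller-Hinton broth, 5×10^4 CFU/well inoculum, per CLSI. Incubated 35 °C for 24 h and read visually. Triplicate. Compounds from a DMSO stock diluted in medium.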

Escherichia coli [11] = assay: Antibacterial activity against Escherichia coli SI-004M assessed as reduction in microbial growth after 24 hrs by two-fold serial dilution method; assay type: functional; outline: as §4

Ki [1] [µM] | inhibition (Bacteria [2]) [%] | inhibition (Bacteria [3]) [%] | inhibition (Bacteria [4]) [%] | SMILES | further results
4.8 | < 20 | 74 | < 20 | O=C1/C(=C/c2ccc(N3CCCCC3)cc2)Oc2cc(O)cc(O)c21 | 
 |  | 46 |  | CCCCOc1ccc(/C=C2\Oc3cc(O)cc(O)c3C2=O)c(O)c1 | 
 |  | 24 |  | O=C(/C=C/c1ccc(N2CCOCC2)cc1)c1ccccc1O | 
4.1 | 23 | 77 | < 20 | O=C1/C(=C/c2ccc(O)c(O)c2)Cc2cc(O)cc(O)c21 | 
2.2 | 84 | 95 | 37 | Oc1cccc2ccc(/C=C/c3ccccc3)nc12 | Ki [5]: 4.7 µM; MIC (Klebsiella pneumoniae [6]): 0.25 µg/mL; MIC (Escherichia coli [7]): 1 µg/mL; fold change (FC) (Klebsiella pneumoniae [8]): 256; fold change (FC) (Escherichia coli [9]): 64
 |  | < 20 |  | O=C(/C=C/c1ccc2c(c1)OCO2)c1ccccc1O | 
1.1 | 71 | 90 | 38 | Oc1cccc2ccc(CCc3ccc4c(c3)OCO4)nc12 | MIC (Klebsiella pneumoniae [6]): 64 µg/mL; MIC (Escherichia coli [7]): 64 µg/mL
 | 76 | 85 | 28 | Oc1cccc2ccc(CCc3ccccc3)nc12 | 
 | 79 | 93 | 26 | Oc1cccc2ccc(/C=C/c3ccc4c(c3)OCO4)nc12 | 
 |  |  |  | C[C@@H](O)[C@H]1C(=O)N2C(C(=O)O)=C(S[C@@H]3CN[C@H](C(=O)N(C)C)C3)[C@H](C)[C@H]12 [MEROPENEM] | MIC (Klebsiella pneumoniae [10]): 64 µg/mL; MIC (Escherichia coli [11]): 64 µg/mL
 |  | 35 |  | O=C(/C=C/c1ccc(N2CCCCC2)cc1)c1ccccc1O | 

Source: ChEMBL document CHEMBL5113498, “A fragment-based drug discovery strategy applied to the identification of NDM-1 β-lactamase inhibitors” (Eur J Med Chem, 2022)
